Measured values collected from several papers.
Lines come from different studies, so protocols differ.
Target: Mitogen-activated protein kinase kinase kinase 14 (MAP3K14, Homo sapiens, UniProt Q99558)

Structure (SMILES)	assay	setting	measurement	result
Cn1cc(-c2cc(F)cc(N3CCn4c(cc5c4CCCC5)C3=O)c2CO)cc(Nc2ccc(N3CCN(C4COC4)CC3)cn2)c1=O	enzyme activity, inhibitor	0.1 µM	inhibition	6%
O=c1[nH]c2ccccc2n1C1CCN(Cc2ccc(-c3[nH]c4cc5ncnc5cc4nc3-c3ccccc3)cc2)CC1	cell-free assay	0.5 µM	remaining signal	96.8%
Cn1cncc1[C@](O)(COc1ccc(C#N)cc1-c1ccc(OC(F)(F)F)cc1)c1ccc(C#N)cc1	cell-free assay, competition with immobilised ligand	1 µM	remaining binding	88%
Nc1ncc(-c2nc(N3CCOCC3)nc(N3CCOCC3)n2)c(C(F)F)n1	binding, competition with immobilised ligand	10 µM	remaining binding	70%
Cn1cc(-c2cccc(N3CCc4c(sc5c4CC(C)(C)C5)C3=O)c2CO)cc(Nc2ccncn2)c1=O	enzyme activity, inhibitor	1 µM	inhibition	-3%
CC(C)(C)c1cc(C=C(C#N)C#N)cc(Br)c1O	enzyme activity, inhibitor	0.5 µM	remaining activity	97.3%
COc1ncccc1-c1cnn2ccc(N3CCN(C(=O)OC(C)C)CC3)nc12	binding, competition with immobilised ligand	1 µM	remaining binding	100%
N#CC1(c2ccccn2)CCN(Cc2cc(C(=O)O)c(=O)n3ccccc23)CC1	cell-free assay, competition with immobilised ligand	1 µM	remaining binding	73%
